Columns and labels:
MCF7 [1] = assay: Cytotoxicity against human MCF7 cells assessed as reduction in cell growth incubated for 72 hrs by MTT assay; assay type: functional, cell-based; settings: MCF7, 72 h
Summary of the method: (§1)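 Cells grown in DMEM with 10% FBS and penicillin-streptomycin at 37 °C, 5% CO2, seeded at 3000 cells/well and attached overnight. Screening series given at 1, 3, 10, 100 μM; follow-up agent at 100 nM–3 μM; both 72 h, with 0.1% DMSO vehicle. MTT (5 mg/mL stock) added for 3 h at 37 °C, formazan dissolved in DMSO, absorbance read at 570 nm. Viability expressed as % of DMSO-treated wells from replicates.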

A-375 [2] = assay: Cytotoxicity against human A375 cells assessed as reduction in cell growth at 1 uM incubated for 72 hrs by MTT assay relative to control; assay type: functional; settings: A-375, 72 h, read-out: GI; summary of the method: as §1
MCF7 [3] = assay: Cytotoxicity against human MCF7 cells assessed as reduction in cell growth at 100 uM incubated for 72 hrs by MTT assay relative to control; assay type: functional; settings: MCF7, 72 h, read-out: GI; summary of the method: as §1
A-431 [4] = assay: Cytotoxicity against human A431 cells assessed as reduction in cell growth incubated for 72 hrs by MTT assay; assay type: functional, cell-based; settings: A-431, 72 h; summary of the method: as §1
A-431 [5] = assay: Cytotoxicity against human A431 cells assessed as reduction in cell growth at 100 uM incubated for 72 hrs by MTT assay relative to control; assay type: functional; settings: A-431, 72 h, read-out: GI; summary of the method: as §1
HeLa [6] = assay: Cytotoxicity against human HeLa cells assessed as reduction in cell growth incubated for 72 hrs by MTT assay; assay type: functional, cell-based; summary of the method: as §1
MCF7 [7] = assay: Cytotoxicity against human MCF7 cells assessed as reduction in cell growth at 3 uM incubated for 72 hrs by MTT assay relative to control; assay type: functional; settings: MCF7, 72 h, read-out: GI; summary of the method: as §1
A-431 [8] = assay: Cytotoxicity against human A431 cells assessed as reduction in cell growth at 10 uM incubated for 72 hrs by MTT assay relative to control; assay type: functional; settings: A-431, 72 h, read-out: GI; summary of the method: as §1
HeLa [9] = assay: Cytotoxicity against human HeLa cells assessed as reduction in cell growth at 10 uM incubated for 72 hrs by MTT assay relative to control; assay type: functional; settings: read-out: GI; summary of the method: as §1
A-431 [10] = assay: Cytotoxicity against human A431 cells assessed as reduction in cell growth at 3 uM incubated for 72 hrs by MTT assay relative to control; assay type: functional; settings: A-431, 72 h, read-out: GI; summary of the method: as §1
A-431 [11] = assay: Cytotoxicity against human A431 cells assessed as reduction in cell growth at 30 uM incubated for 72 hrs by MTT assay relative to control; assay type: functional; settings: A-431, 72 h, read-out: GI
A-375 [12] = assay: Cytotoxicity against human A375 cells assessed as reduction in cell growth incubated for 72 hrs by MTT assay; assay type: functional, cell-based; settings: A-375, 72 h; summary of the method: as §1
MCF7 [13] = assay: Cytotoxicity against human MCF7 cells assessed as reduction in cell growth at 30 uM incubated for 72 hrs by MTT assay relative to control; assay type: functional; settings: MCF7, 72 h, read-out: GI
A-375 [14] = assay: Cytotoxicity against human A375 cells assessed as reduction in cell growth at 3 uM incubated for 72 hrs by MTT assay relative to control; assay type: functional; settings: A-375, 72 h, read-out: GI; summary of the method: as §1
HeLa [15] = assay: Cytotoxicity against human HeLa cells assessed as reduction in cell growth at 3 uM incubated for 72 hrs by MTT assay relative to control; assay type: functional; settings: read-out: GI; summary of the method: as §1
MCF7 [16] = assay: Cytotoxicity against human MCF7 cells assessed as reduction in cell growth at 1 uM incubated for 72 hrs by MTT assay relative to control; assay type: functional; settings: MCF7, 72 h, read-out: GI; summary of the method: as §1
HeLa [17] = assay: Cytotoxicity against human HeLa cells assessed as reduction in cell growth at 1 uM incubated for 72 hrs by MTT assay relative to control; assay type: functional; settings: read-out: GI; summary of the method: as §1
MCF7 [18] = assay: Cytotoxicity against human MCF7 cells assessed as reduction in cell growth at 10 uM incubated for 72 hrs by MTT assay relative to control; assay type: functional; settings: MCF7, 72 h, read-out: GI; summary of the method: as §1
A-375 [19] = assay: Cytotoxicity against human A375 cells assessed as reduction in cell growth at 100 uM incubated for 72 hrs by MTT assay relative to control; assay type: functional; settings: A-375, 72 h, read-out: GI; summary of the method: as §1
A-375 [20] = assay: Cytotoxicity against human A375 cells assessed as reduction in cell growth at 30 uM incubated for 72 hrs by MTT assay relative to control; assay type: functional; settings: A-375, 72 h, read-out: GI
HeLa [21] = assay: Cytotoxicity against human HeLa cells assessed as reduction in cell growth at 30 uM incubated for 72 hrs by MTT assay relative to control; assay type: functional; settings: read-out: GI
HeLa [22] = assay: Cytotoxicity against human HeLa cells assessed as reduction in cell growth at 100 uM incubated for 72 hrs by MTT assay relative to control; assay type: functional; settings: read-out: GI; summary of the method: as §1
A-375 [23] = assay: Cytotoxicity against human A375 cells assessed as reduction in cell growth at 10 uM incubated for 72 hrs by MTT assay relative to control; assay type: functional; settings: A-375, 72 h, read-out: GI; summary of the method: as §1
A-431 [24] = assay: Cytotoxicity against human A431 cells assessed as reduction in cell growth at 1 uM incubated for 72 hrs by MTT assay relative to control; assay type: functional; settings: A-431, 72 h, read-out: GI; summary of the method: as §1

| Structure (SMILES) | IC50 (MCF7 [1]) [nM] | inhibition of growth at 1 µM (A-375 [2]) [%] | inhibition of growth at 100 µM (MCF7 [3]) [%] | IC50 (A-431 [4]) [nM] | inhibition of growth at 100 µM (A-431 [5]) [%] | IC50 (HeLa [6]) [nM] | inhibition of growth at 3 µM (MCF7 [7]) [%] | inhibition of growth at 10 µM (A-431 [8]) [%] | inhibition of growth at 10 µM (HeLa [9]) [%] | inhibition of growth at 3 µM (A-431 [10]) [%] | inhibition of growth at 30 µM (A-431 [11]) [%] | IC50 (A-375 [12]) [nM] | inhibition of growth at 30 µM (MCF7 [13]) [%] | inhibition of growth at 3 µM (A-375 [14]) [%] | inhibition of growth at 3 µM (HeLa [15]) [%] | inhibition of growth at 1 µM (MCF7 [16]) [%] | inhibition of growth at 1 µM (HeLa [17]) [%] | inhibition of growth at 10 µM (MCF7 [18]) [%] | inhibition of growth at 100 µM (A-375 [19]) [%] | inhibition of growth at 30 µM (A-375 [20]) [%] | other results |
| --- | --- | --- | --- | --- | --- | --- | --- | --- | --- | --- | --- | --- | --- | --- | --- | --- | --- | --- | --- | --- | --- |
| Cc1cccc(/C(N)=N/NC(=S)N2CCSCC2)n1 | > 100000 | 47.2 | 46.8 | 2600 | 80.7 | 1800 | 20.6 | 53.2 | 67.6 | 51.7 | 64.5 | 1400 | 38.6 | 60.1 | 54.6 | 7.3 | 46.5 | 22.5 | 77.4 | 73.1 | inhibition of growth at 30 µM (HeLa [21]): 85.3%; inhibition of growth at 100 µM (HeLa [22]): 81.6%; inhibition of growth at 10 µM (A-375 [23]): 62.6%; inhibition of growth at 1 µM (A-431 [24]): 42.8% |
| Cc1ccnc(/C(N)=N/NC(=S)N2CCCCC2)c1 | 18800 | 33.5 | 80.1 | 18900 | 77.6 | 7700 | 29.4 | 39.7 | 62.1 | 36.5 | 62.8 | 1900 | 61.7 | 69.5 | 23.9 | 21.2 | 15.3 | 40.7 | 85.6 | 80 | inhibition of growth at 30 µM (HeLa [21]): 69.1%; inhibition of growth at 100 µM (HeLa [22]): 70.8%; inhibition of growth at 10 µM (A-375 [23]): 81.2%; inhibition of growth at 1 µM (A-431 [24]): 31.1% |
